Test results published in ChEMBL document CHEMBL1140346 (J Med Chem, 2005).

Key:
[1] = target: Dipeptidyl peptidase 4 (Rattus norvegicus) (UniProt P14740); experiment: Ex vivo percent inhibition of Dipeptidyl peptidase IV in rat plasma after 4 hr at 4 umol/kg peroral dose; type: functional, cell-free
[2] = target: Dipeptidyl peptidase 4 (Rattus norvegicus) (UniProt P14740); experiment: Ex vivo percent inhibition of Dipeptidyl peptidase IV in rat plasma after 30 min at 4 umol/kg peroral dose; type: functional, cell-free
[3] = Oral bioavailability in rat; type: ADME, organism-based; conditions: in vivo
Summary of the method: (§1)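 Fasted adult male Sprague-Dawley rats (250–300 g), jugular-cannulated, given 10 mg/kg in water as iv bolus or oral gavage (n = 2 per route); serial heparinized blood to 12 h, plasma acetonitrile-precipitated and quantified by LC/MS. AUC by trapezoidal (oral) or log-linear (iv) integration; F = mean oral AUC / mean iv AUC.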

[4] = target: Dipeptidyl peptidase 4 (Homo sapiens, UniProt P27487); experiment: In vitro inhibition constant against human Dipeptidyl peptidase IV
Summary of the method: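 Recombinant human DPP-IV expressed in CHO-DG44 cells, purified by anion exchange, gel filtration and MonoQ. […] IC50 from Hill fit (Morrison where needed), converted to Ki assuming competitive inhibition; mean ± SEM, ≥ triplicate.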

[5] = target: Dipeptidyl peptidase 4 (Rattus norvegicus) (UniProt P14740); experiment: Effective dose for inhibition of Dipeptidyl peptidase IV in prediabetic rat model after 6 hr; type: functional
Summary of the method: (§2)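 Fasted normal male Sprague-Dawley rats given oral doses; plasma (EDTA) taken 0.5, 2, 4 or 6 h postdose and DPP-IV activity read with fluorogenic Ala-Pro-AFC (0.1 mM, 50 mM Hepes/140 mM NaCl, ex 360/em 530 nm, initial 20 min rate). ED50 = 50% inhibitory dose from percent inhibition vs dose plot at each time point.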

[6] = target: Dipeptidyl peptidase 4 (Rattus norvegicus) (UniProt P14740); experiment: Effective dose for inhibition of Dipeptidyl peptidase IV in prediabetic rat model after 2 hr; type: functional; conditions: in the assay text read “fasted normal Sprague-Dawley rat” for “prediabetic rat model”; summary of the method: as §2
[7] = target: Dipeptidyl peptidase 4 (Rattus norvegicus) (UniProt P14740); experiment: Effective dose for inhibition of Dipeptidyl peptidase IV in prediabetic rat model after 4 hr; type: functional; conditions: in the assay text read “fasted normal Sprague-Dawley rat” for “prediabetic rat model”; summary of the method: as §2
[8] = target: Dipeptidyl peptidase 4 (Rattus norvegicus) (UniProt P14740); experiment: Effective dose for inhibition of Dipeptidyl peptidase IV in prediabetic rat model after 0.5 hr; type: functional; conditions: in the assay text read “fasted normal Sprague-Dawley rat model” for “prediabetic rat model”; summary of the method: as §2
[9] = target: Cytochrome P450 3A4 (Homo sapiens, UniProt P08684); experiment: Inhibitory concentration against Cytochrome 450 3A4; type: ADME
[10] = target: Dipeptidyl peptidase 4 (Rattus norvegicus) (UniProt P14740); experiment: Ex vivo Dipeptidyl peptidase IV inhibition in rat plasma after 4 hr 4 umol/kg peroral dose; type: functional, cell-free
[11] = Half life in rat; type: ADME; conditions: in vivo; summary of the method: as §1

Dipeptidyl peptidase 4 (Rattus norvegicus), sequence (P14740 whole entry, looked up): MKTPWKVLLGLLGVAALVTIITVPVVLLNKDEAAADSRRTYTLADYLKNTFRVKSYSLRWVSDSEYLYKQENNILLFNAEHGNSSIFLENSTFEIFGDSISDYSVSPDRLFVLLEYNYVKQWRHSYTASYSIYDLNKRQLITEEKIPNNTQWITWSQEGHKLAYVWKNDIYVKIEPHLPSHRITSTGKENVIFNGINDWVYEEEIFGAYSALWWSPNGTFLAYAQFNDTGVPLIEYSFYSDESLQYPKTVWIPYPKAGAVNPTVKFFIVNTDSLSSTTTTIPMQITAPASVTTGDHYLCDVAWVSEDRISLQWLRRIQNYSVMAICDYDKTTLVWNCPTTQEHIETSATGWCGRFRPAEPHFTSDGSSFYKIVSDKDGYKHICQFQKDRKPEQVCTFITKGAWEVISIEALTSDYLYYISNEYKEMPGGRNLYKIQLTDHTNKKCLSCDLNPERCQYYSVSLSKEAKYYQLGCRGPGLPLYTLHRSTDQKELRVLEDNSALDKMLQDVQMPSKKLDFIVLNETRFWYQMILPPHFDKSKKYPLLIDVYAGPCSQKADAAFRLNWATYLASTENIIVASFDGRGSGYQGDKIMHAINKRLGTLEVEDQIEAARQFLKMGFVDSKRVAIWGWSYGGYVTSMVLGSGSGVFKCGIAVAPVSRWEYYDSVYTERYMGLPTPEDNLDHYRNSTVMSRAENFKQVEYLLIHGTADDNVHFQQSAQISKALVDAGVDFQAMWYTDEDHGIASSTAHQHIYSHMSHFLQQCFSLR
Dipeptidyl peptidase 4, sequence (P27487 whole entry): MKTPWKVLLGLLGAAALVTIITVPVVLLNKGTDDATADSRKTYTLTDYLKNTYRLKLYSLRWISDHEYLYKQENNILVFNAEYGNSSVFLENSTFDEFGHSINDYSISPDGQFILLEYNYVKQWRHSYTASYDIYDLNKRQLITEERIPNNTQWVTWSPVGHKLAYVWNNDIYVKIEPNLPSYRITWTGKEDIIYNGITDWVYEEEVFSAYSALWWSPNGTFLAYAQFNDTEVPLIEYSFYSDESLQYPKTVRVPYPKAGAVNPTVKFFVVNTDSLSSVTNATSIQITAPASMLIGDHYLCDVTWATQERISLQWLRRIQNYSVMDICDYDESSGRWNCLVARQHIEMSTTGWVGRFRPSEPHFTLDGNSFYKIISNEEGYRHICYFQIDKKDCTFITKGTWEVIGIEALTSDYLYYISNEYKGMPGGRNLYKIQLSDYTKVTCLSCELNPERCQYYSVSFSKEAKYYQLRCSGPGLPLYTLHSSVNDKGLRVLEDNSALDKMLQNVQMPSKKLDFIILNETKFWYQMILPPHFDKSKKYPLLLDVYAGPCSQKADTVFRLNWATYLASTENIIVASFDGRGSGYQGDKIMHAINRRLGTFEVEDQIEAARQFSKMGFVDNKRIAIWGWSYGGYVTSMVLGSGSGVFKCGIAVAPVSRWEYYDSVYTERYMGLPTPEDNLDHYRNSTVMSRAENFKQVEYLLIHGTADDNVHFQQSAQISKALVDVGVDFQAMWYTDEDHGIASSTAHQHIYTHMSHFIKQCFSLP
Cytochrome P450 3A4, sequence (P08684 whole entry): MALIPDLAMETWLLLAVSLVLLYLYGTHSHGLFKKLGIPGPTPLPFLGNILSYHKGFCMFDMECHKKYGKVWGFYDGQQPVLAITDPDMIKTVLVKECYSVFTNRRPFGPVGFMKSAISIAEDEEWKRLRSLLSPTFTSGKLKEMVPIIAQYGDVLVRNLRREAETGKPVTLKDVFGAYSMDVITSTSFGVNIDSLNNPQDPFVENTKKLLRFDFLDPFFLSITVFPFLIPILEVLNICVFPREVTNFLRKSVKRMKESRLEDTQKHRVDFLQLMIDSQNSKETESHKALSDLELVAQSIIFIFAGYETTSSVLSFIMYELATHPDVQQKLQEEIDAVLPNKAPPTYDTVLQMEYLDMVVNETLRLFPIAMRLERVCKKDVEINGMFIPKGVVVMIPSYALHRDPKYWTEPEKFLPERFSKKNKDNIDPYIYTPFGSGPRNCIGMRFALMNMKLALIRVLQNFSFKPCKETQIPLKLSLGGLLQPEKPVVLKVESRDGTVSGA

Structure (SMILES) | inhibition [1] | inhibition [2] | further results
N#C[C@@H]1C[C@@H]2C[C@@H]2N1C(=O)[C@@H](N)C1(CO)CCCCC1 | 8% | 17% | 
C=CC1([C@H](N)C(=O)N2[C@H](C#N)C[C@@H]3C[C@@H]32)CCCC1 | 64% | 71% | bioavailability [3]: 5.3%; Ki [4]: 0.0039 µM
N#C[C@@H]1C[C@@H]2C[C@@H]2N1C(=O)[C@@H](N)C12CC3CC(CC(C3)C1)C2 |  | 84% | IC50 [9]: 20 µM; bioavailability [3]: 2%; inhibition [10]: 83%
N#C[C@@H]1C[C@@H]2C[C@@H]2N1C(=O)[C@@H](N)C12CC3CC(O)(CC(O)(C3)C1)C2 |  | 62% | inhibition [10]: 57%
C=CC1([C@H](N)C(=O)N2[C@H](C#N)C[C@@H]3C[C@@H]32)CCCCCC1 | 66% | 77% | 
CCC(C)(C)[C@H](N)C(=O)N1[C@H](C#N)C[C@@H]2C[C@@H]21 | 0% | 0% | 
C=CC(C)(C)[C@H](N)C(=O)N1[C@H](C#N)C[C@@H]2C[C@@H]21 | 10% | 13% | 
N#C[C@@H]1C[C@@H]2C[C@@H]2N1C(=O)[C@@H](N)C12CC3CC(CC(F)(C3)C1)C2 |  | 80% | inhibition [10]: 61%

The next lines start with results.

inhibition [1] | inhibition [2] | Structure (SMILES) | further results
44% | 40% | CCC1([C@H](N)C(=O)N2[C@H](C#N)C[C@@H]3C[C@@H]32)CCCC1 | 
56% | 69% | N#C[C@@H]1C[C@@H]2C[C@@H]2N1C(=O)[C@@H](N)C1(CO)CCCC1 | bioavailability [3]: 59%; ED50 ([5]; in the assay text read “fasted normal Sprague-Dawley rat” for “prediabetic rat model”): 11 µmol/kg; ED50 [6]: 3.2 µmol/kg; ED50 [7]: 5 µmol/kg; ED50 [8]: 0.4 µmol/kg
20% | 39% | C=CC(CC)(CC)[C@H](N)C(=O)N1[C@H](C#N)C[C@@H]2C[C@@H]21 | 
 | 87% | N#C[C@@H]1C[C@@H]2C[C@@H]2N1C(=O)[C@@H](N)C12CC3CC(CC(O)(C3)C1)C2 [SAXAGLIPTIN ANHYDROUS] | bioavailability [3]: 75%; inhibition [10]: 87%; ED50 ([5]; in the assay text read “fasted normal Sprague-Dawley rat model” for “prediabetic rat model”): 0.5 µmol/kg; ED50 [6]: 0.2 µmol/kg; ED50 [7]: 0.3 µmol/kg; ED50 [8]: 0.12 µmol/kg; half-life [11]: 2.1 h
60% | 76% | C=CC1([C@H](N)C(=O)N2[C@H](C#N)C[C@@H]3C[C@@H]32)CCCCC1 | 
17% | 36% | N#C[C@@H]1C[C@@H]2C[C@@H]2N1C(=O)[C@@H](N)C1(CO)CCC1 | 
32% | 42% | C=CC1([C@H](N)C(=O)N2[C@H](C#N)C[C@@H]3C[C@@H]32)CCC1 | 
